Source: ChEMBL document CHEMBL3774319, “Novel indole sulfides as potent HIV-1 NNRTIs” (Bioorg Med Chem Lett, 2016)

Columns and labels:
[1] = test system: Human immunodeficiency virus 1; assay: Antiretroviral activity against HIV-1 infected in HEK293T cells assessed as inhibition of viral replication by single-cycle assay; assay type: functional, organism-based; details: Human immunodeficiency virus 1, HEK-293T
Summary of the method: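 In vitro single-cycle, non-replicative phenotypic anti-HIV-1 assay; IC50 values derived from it.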

[2] = Cytotoxicity against HEK293T cells by MTT assay; assay type: cell-based, HEK-293T; details: human
Summary of the method: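 HEK293T cells read out with a tetrazolium-based colorimetric assay to give toxicity values.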

[3] = Stability in ethanol solution containing sulfuric acid assessed as compound degradation at 0.10 mmol measured within 2 hrs by HPLC method; assay type: physicochemical

SMILES	IC50 [1] [µM]	Stability [3]	CC50 [2] [µM]
CCOC(=O)c1[nH]c2ccc(Cl)cc2c1N(CC)c1ccccc1	1.2	–	22.8
CCOC(=O)c1[nH]c2ccc(Cl)cc2c1C(OC)c1cccc(Br)c1 (racemic)	0.02	–	26.4
CCOC(=O)c1[nH]c2ccc(Cl)cc2c1C(OC)c1cccc(C)c1 (racemic)	0.02	Unstable	27.4
CCOC(=O)c1[nH]c2ccc(Cl)cc2c1C(SC)c1cc(C)cc(C)c1 (racemic)	0.06	–	32
CSC(c1ccccc1)c1c[nH]c2ccc(Cl)cc12 (racemic)	9.95	–	52.7

Continued, in another order:

IC50 [1] [µM]	Stability [3]	SMILES	CC50 [2] [µM]
0.039	–	CCOC(=O)c1[nH]c2ccc(Cl)cc2c1C(SC)c1ccccc1 (racemic)	26.1
0.042	–	CCOC(=O)c1[nH]c2ccc(Cl)cc2c1C(SC)c1cccc(Cl)c1 (racemic)	28.6
0.038	Stable	CCOC(=O)c1[nH]c2ccc(Cl)cc2c1C(SC)c1cccc(C)c1 (racemic)	29.6
0.033	–	CCOC(=O)c1[nH]c2ccc(Cl)cc2c1C(OC)c1cccc(Cl)c1 (racemic)	26.8
